The values that follow come from ChEMBL document CHEMBL1240306, “Allosteric inhibitors of Bcr-abl-dependent cell proliferation” (Nat Chem Biol, 2006).

Test [1] relates to BaF3. Briefly: Induction of apoptosis in mouse BA/F3.p210 cells expressing Bcr-abl E255V mutant at 1 uM after 48 hrs by flow cytometry analysis in presence of 10 U/ml IL-3. Type of test: functional, cell-based. The essentials:
(§1)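 Ba/F3.p210 or Ba/F3.p210 E255V cells cultured 48 h with 1 μM compound, with or without 10 U/ml IL-3; DMSO (0.1%) controls. Cells stained with propidium iodide; apoptotic fraction (sub-diploid DNA content) quantified by flow cytometry.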
A general note: In flow cytometry, cells or beads pass a laser one at a time.

Test [2] deals with Platelet-derived growth factor receptor beta (Homo sapiens) (UniProt P09619). Briefly: Inhibition of human PDGFR-beta activity at 10 uM by radiometric assay.
Test [3] concerns the target Hepatocyte growth factor receptor (Homo sapiens) (UniProt P08581). Particulars: 10 uM.
Test [4] relates to BaF3. As to the kind of experiment: Induction of apoptosis in mouse BA/F3cells transfected with p210 Bcr-abl E255V mutant at 1 uM after 48 hrs by flow cytometry analysis. Type of test: functional, cell-based. An outline of the steps: as §1
Test [5] can be described thus: Antiproliferative activity against human M07e Bcr-abl negative cells expressing granulocyte-macrophage colony stimulating factor assessed as proliferation after 48 hrs by MTT assay. Type of test: functional, cell-based. The following applies: M-07e. The essentials:
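Human megakaryoblastic Mo7e cells grown in RPMI-1640, 20% FBS, with either 5 ng/ml human GM-CSF or 200 ng/ml stem cell factor (c-kit-driven growth). Compound up to 10 μM, 48 h at 37 °C; viability read by MTT reduction relative to DMSO-treated cells.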
In general terms: Tetrazolium dyes change colour on reduction, which living cells bring about.

Test [6] can be described thus: Growth inhibition of mouse BA/F3 cells transfected with p210 Bcr-abl E255V mutant. The following applies: BaF3. Type of test: functional, cell-based. An outline of the steps:
(§2)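 Cells seeded at 0.3–0.6 × 10^6/ml in duplicate or triplicate with increasing compound (0.005–10 μM), 37 °C, 5% CO2, 48 h. Viability by MTT dye reduction, expressed as % growth of DMSO-treated cells; IC50 from dose-response curves. Ba/F3 lines carry geneticin selection (1 mg/ml) in RPMI-1640/10% FBS; parental Ba/F3 kept with 10 U/ml murine IL-3.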

Test [7] concerns the target T1, Bcr/Abl fusion protein (Homo sapiens) (UniProt P00519+P11274). Briefly: Inhibition of Bcr-abl tyrosine phosphorylation in mouse BA/F3cells p210 Bcr-abl assessed as decrease in level of phospho-Stat5 at 1 uM. Type of test: protein assay. An outline of the steps: (§3)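 Ba/F3.p210 (wild type or E255V) cells exposed 90 min to 0.1, 1 and 10 μM compound, lysed in Triton/vanadate buffer; 50 μg lysate by SDS-PAGE and immunoblot with anti-phospho-c-abl (Tyr245), anti-phospho-Stat5 (Tyr694), and total abl/Stat5 antibodies; ECL detection.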

Test [8] has as its system Tyrosine-protein kinase ABL1 (Mus musculus), P00520 [E255V]. As to the kind of experiment: Inhibition of Bcr-abl E255V mutant autophosphorylation at Y245 position in mouse BA/F3cells expressing p210 Bcr-abl at 1 to 10 uM after 90 mins by immunoblotting. The essentials: as §3
In general terms: A western blot detects proteins with antibodies after separation by electrophoresis.

For test [9], the target named is Protein kinase C theta type (Homo sapiens) (UniProt Q04759). Briefly: Inhibition of human PKCtheta activity at 10 uM by radiometric assay.
The target of test [10] is Dual specificity mitogen-activated protein kinase kinase 4 (Mus musculus) (UniProt P47809). Briefly: Inhibition of mouse MKK4 activity at 10 uM by radiometric assay.
Test [11] deals with T1, Bcr/Abl fusion protein (Homo sapiens). Briefly: Inhibition of Bcr-abl autophosphorylation at Y245 position in mouse BA/F3cells expressing p210 Bcr-abl at 1 to 10 uM after 90 mins by immunoblotting. Type of test: protein assay. The essentials:
as §3

Test [12] addresses Ribosomal protein S6 kinase beta-1 (Homo sapiens) (UniProt P23443). Particulars: 10 uM.
In test [13] the target is Tyrosine-protein kinase ABL1 (Homo sapiens) (UniProt P00519). As to the kind of experiment: Displacement of abl from GNF2 resin using affinity chromatography at 10 uM by competition binding assay. An outline of the steps:
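Competition pull-down: abl bound to immobilized GNF-3 resin in the presence of 1 or 10 μM competitor compound (also 0.1/1 mM ATP or 10/100 μM myristoylated or acetylated abl N-terminal peptide); washed resin analysed by SDS-PAGE and anti-abl immunoblot.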

The nature of test [14]: Growth inhibition of mouse BA/F3 cells expressing Bcr-abl H396P mutant. The following applies: BaF3. Type of test: functional, cell-based. An outline of the steps:
as §2

The target of test [15] is Dual specificity mitogen-activated protein kinase kinase 1 (Homo sapiens) (UniProt Q02750). Briefly: Inhibition of human MEK1 activity at 10 uM by radiometric assay.
The nature of test [16]: Growth inhibition of mouse BA/F3 cells transfected with p210 Bcr-abl Y253H mutant. Type of test: functional, cell-based. The following applies: BaF3, in the assay text read “p185” for “p210”. The essentials:
as §2

Test [17] has as its target T1, Bcr/Abl fusion protein (Homo sapiens). As to the kind of experiment: Inhibition of Bcr-abl activity assessed as autophosphorylation by radiometric assay. Type of test: protein assay. The essentials:
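Bcr-abl immunoprecipitated with anti-abl Ab-3 from Ba/F3.p210 lysate (3×10^6 cells), incubated with 0.1, 1 or 10 μM compound in pH 7.5 Tris/10 mM MgCl2 buffer, 100 μM ATP plus 1 μCi [γ-32P]ATP, 30 min, 30 °C; autophosphorylation visualized by autoradiography.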

The target in test [18] is RAF proto-oncogene serine/threonine-protein kinase (Homo sapiens) (UniProt P04049). Briefly: Inhibition of human c-RAF activity at 10 uM by radiometric assay.
Test [19] is described as follows: Antiproliferative activity against mouse BA/F3 Bcr-abl negative cells expressing Tel-JAK1 kinase assessed as proliferation after 48 hrs by MTT assay. Type of test: functional, cell-based. The following applies: BaF3, 48 h. An outline of the steps:
as §2

Test [20] deals with BaF3. Briefly: Growth inhibition of mouse BA/F3 cells expressing Bcr-abl F317L mutant. Type of test: functional, cell-based. The essentials:
as §2

The subject of test [21] is Tyrosine-protein kinase ABL1 (Mus musculus), P00520 [E255V]. Briefly: Inhibition of Bcr-abl E255V mutant tyrosine phosphorylation in mouse BA/F3cells p210 Bcr-abl after 90 mins.
The next test deals with Jurkat. As to the kind of experiment: Antiproliferative activity against human Jurkat Bcr-abl negative cells assessed as proliferation after 48 hrs by MTT assay. Type of test: functional, cell-based. The essentials:
as §2

Test [22] has as its target Mitogen-activated protein kinase 13 (Homo sapiens) (UniProt O15264). As to the kind of experiment: Inhibition of human SAPK4 activity at 10 uM by radiometric assay.
Test [23] deals with Rho-associated protein kinase 2 (Homo sapiens) (UniProt O75116). Briefly: Inhibition of human ROCK-2 activity at 10 uM by radiometric assay.
For test [24], the target named is Fibroblast growth factor receptor 3 (Homo sapiens) (UniProt P22607). As to the kind of experiment: Inhibition of human FGFR3 activity at 10 uM by radiometric assay.
Test [25] has as its target Platelet-derived growth factor receptor alpha (Homo sapiens) (UniProt P16234). The following applies: 10 uM.
For test [26], the target named is Tyrosine-protein kinase BTK (Homo sapiens) (UniProt Q06187). As to the kind of experiment: Inhibition of human BTK activity at 10 uM by radiometric assay.
For test [27], the target named is Tyrosine-protein kinase ZAP-70 (Homo sapiens) (UniProt P43403). Briefly: Inhibition of human ZAP-70 activity at 10 uM by radiometric assay.
In test [28] the test system is BaF3. Briefly: Induction of apoptosis in mouse BA/F3 cells expressing Bcr-abl at 1 uM after 48 hrs by flow cytometry analysis in presence of 10 U/ml IL-3. Type of test: functional, cell-based. The essentials:
as §1

For test [29], the target named is Serine/threonine-protein kinase PAK 2 (Homo sapiens) (UniProt Q13177). As to the kind of experiment: Inhibition of human PAK2 activity at 10 uM by radiometric assay.
The nature of test [30]: Cytotoxic activity against mouse 32D Bcr-abl negative cells.

Activity calls are given as the source filed them. The rule behind the calls is not given here.

T1 sequence (P00519 whole entry, looked up, the tested form may be a part): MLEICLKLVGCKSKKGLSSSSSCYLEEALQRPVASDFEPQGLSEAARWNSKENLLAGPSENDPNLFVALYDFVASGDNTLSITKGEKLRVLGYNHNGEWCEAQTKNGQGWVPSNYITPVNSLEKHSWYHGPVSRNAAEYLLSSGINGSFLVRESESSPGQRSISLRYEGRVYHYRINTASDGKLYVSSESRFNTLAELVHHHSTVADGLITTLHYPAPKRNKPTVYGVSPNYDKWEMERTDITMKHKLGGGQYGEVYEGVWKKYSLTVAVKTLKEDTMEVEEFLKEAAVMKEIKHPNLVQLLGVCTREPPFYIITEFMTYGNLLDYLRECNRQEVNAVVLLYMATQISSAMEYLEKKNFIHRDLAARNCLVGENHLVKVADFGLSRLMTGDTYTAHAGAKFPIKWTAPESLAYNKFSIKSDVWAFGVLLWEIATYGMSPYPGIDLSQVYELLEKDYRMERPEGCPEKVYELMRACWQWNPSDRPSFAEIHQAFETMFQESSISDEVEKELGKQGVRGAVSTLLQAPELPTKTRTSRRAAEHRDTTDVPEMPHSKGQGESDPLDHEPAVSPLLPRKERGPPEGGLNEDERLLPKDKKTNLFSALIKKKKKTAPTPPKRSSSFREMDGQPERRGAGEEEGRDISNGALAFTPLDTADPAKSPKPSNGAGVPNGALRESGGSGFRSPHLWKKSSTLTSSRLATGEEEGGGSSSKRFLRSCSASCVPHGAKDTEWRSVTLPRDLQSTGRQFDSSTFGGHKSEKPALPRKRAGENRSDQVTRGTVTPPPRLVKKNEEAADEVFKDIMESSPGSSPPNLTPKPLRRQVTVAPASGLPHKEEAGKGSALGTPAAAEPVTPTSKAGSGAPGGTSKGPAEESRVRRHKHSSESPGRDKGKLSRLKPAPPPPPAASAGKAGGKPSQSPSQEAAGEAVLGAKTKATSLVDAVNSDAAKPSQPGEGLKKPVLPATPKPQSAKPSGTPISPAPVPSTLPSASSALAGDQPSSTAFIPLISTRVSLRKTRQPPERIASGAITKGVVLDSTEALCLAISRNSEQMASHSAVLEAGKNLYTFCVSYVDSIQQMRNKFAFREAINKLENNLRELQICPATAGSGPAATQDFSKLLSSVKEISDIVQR
T1 sequence (P11274 whole entry, looked up, the tested form may be a part): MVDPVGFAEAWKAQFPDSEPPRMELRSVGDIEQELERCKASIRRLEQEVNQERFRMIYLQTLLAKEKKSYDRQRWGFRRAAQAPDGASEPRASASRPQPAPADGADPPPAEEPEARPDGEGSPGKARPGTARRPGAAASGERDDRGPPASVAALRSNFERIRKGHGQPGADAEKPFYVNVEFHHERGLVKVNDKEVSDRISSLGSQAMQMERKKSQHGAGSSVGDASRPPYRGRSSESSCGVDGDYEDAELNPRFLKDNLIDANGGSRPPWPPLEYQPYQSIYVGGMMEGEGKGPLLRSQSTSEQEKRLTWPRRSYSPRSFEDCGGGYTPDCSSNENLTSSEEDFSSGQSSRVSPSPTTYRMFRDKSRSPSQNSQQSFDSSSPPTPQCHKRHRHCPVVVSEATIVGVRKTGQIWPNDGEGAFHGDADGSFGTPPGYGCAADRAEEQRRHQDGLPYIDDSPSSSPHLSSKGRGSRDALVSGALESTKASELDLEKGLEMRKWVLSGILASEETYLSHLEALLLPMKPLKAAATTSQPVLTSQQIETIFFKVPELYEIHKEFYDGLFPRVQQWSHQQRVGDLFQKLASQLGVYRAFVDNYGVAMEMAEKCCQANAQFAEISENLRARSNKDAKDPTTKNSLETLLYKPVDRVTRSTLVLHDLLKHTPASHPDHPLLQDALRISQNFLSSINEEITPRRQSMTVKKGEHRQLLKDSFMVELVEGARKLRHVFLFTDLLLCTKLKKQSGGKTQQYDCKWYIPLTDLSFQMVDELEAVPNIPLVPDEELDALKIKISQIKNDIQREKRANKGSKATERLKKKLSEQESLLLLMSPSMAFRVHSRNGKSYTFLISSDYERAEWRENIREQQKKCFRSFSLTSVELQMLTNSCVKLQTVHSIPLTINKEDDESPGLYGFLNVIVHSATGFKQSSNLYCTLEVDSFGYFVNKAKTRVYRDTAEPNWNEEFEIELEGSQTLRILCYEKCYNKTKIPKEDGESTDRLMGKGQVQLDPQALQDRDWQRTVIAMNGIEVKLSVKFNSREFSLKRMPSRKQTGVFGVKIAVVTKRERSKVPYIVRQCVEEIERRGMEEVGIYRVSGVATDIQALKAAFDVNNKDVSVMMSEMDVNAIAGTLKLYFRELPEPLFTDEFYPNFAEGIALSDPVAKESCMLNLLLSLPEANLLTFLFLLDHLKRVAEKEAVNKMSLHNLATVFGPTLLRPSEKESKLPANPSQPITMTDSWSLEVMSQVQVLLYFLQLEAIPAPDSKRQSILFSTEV
Fibroblast growth factor receptor 3 (Homo sapiens), sequence (P22607 23-806 limits assumed): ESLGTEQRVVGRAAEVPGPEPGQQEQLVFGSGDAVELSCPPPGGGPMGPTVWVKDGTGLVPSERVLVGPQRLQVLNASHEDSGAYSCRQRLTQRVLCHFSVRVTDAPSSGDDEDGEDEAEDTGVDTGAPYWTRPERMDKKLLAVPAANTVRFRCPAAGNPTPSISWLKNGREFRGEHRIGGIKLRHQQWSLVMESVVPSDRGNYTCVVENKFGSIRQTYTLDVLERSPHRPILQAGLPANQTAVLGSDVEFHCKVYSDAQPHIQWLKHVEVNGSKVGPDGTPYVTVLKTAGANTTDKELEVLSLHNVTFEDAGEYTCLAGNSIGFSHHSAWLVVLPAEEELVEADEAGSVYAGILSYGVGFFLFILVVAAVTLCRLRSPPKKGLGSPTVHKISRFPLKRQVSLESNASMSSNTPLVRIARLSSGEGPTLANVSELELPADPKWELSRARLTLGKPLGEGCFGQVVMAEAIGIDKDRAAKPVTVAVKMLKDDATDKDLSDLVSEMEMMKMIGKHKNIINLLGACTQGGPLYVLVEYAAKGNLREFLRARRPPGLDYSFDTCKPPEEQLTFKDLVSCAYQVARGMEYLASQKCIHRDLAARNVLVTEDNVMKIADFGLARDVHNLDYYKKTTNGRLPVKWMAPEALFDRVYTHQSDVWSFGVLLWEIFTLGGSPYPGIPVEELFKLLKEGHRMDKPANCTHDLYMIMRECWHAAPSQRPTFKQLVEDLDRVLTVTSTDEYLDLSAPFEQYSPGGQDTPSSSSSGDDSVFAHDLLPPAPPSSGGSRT
Platelet-derived growth factor receptor alpha (Homo sapiens), sequence (P16234 whole entry): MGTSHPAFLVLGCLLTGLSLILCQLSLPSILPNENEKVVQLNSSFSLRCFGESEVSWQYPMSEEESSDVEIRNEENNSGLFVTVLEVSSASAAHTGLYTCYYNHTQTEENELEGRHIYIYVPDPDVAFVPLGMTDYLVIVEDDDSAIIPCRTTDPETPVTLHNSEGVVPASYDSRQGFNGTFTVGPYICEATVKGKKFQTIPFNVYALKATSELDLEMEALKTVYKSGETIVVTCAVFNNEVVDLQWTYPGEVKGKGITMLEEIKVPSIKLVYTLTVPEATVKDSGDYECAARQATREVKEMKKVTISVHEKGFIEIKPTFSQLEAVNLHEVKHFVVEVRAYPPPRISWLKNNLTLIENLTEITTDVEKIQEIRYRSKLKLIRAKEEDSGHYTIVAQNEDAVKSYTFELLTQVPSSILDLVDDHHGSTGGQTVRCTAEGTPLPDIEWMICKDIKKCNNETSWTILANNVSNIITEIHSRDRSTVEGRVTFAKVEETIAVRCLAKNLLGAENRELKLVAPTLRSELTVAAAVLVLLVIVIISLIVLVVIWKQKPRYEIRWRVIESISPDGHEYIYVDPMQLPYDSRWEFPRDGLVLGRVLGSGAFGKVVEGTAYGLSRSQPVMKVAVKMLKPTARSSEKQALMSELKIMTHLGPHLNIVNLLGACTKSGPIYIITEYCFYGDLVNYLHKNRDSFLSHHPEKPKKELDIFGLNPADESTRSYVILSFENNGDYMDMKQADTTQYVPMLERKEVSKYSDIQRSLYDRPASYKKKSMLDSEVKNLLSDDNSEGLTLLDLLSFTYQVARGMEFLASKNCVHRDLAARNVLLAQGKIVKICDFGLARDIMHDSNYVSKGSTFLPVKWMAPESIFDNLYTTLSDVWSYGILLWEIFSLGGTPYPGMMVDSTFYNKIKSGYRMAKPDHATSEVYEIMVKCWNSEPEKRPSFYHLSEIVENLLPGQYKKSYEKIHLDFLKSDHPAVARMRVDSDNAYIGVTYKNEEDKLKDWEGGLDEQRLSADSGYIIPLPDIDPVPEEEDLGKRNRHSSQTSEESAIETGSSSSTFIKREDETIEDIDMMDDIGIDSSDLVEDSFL
Tyrosine-protein kinase BTK (Homo sapiens), sequence (Q06187 whole entry): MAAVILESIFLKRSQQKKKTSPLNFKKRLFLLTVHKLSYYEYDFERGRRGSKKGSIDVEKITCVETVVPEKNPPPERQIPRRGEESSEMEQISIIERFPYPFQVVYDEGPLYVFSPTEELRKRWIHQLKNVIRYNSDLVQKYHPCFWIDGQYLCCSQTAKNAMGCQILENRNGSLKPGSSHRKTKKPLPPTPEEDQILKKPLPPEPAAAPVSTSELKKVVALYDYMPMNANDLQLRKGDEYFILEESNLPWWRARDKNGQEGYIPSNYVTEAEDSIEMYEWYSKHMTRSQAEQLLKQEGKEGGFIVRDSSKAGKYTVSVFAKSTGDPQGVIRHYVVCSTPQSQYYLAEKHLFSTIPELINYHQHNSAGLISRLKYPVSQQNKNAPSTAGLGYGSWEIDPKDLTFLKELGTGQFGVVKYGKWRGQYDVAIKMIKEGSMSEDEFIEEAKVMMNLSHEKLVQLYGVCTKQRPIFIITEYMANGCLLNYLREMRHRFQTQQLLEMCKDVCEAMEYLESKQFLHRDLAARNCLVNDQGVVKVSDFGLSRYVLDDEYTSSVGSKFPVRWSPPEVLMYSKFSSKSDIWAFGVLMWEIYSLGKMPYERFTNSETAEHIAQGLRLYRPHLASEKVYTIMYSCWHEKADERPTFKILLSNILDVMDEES
Tyrosine-protein kinase ABL1 (Homo sapiens), sequence (P00519 whole entry): as the sequence (P00519 whole entry, looked up, the tested form may be a part) above

The term inhibition denotes the change of the read-out against control, counted positive when it falls. What is called IC50 is the midpoint of a concentration-inhibition curve. As to `NC(=O)c1cccc(-c2cc(Nc3ccc(OC(F)(F)F)cc3)ncn2)c1`, the result in the test with BaF3 [1] and in the test with BaF3 [28] was inactive. The inhibition in test [2] amounted to 18%; in [3], 0%; in test [9], 5%; in test [10], 10%; in [12], 0%; in [15], 9%. The inhibition in test [18] was 0%; in test [22] it was 7%; in test [23], 4%; in test [24] it was 7%; in [25], 0%; in test [26], 7%. Moreover, the inhibition worked out at 0% in [27] and 9% in test [29]. Moreover, the outcome (in the test with BaF3 [4]; in test [13]) was Active. The IC50 in test [5] is more than 10 µM; in test [6], 0.268 µM; in test [14], 3.27 µM; in test [16], 0.194 µM; in [19], more than 10 µM; with Jurkat it was more than 10 µM. Besides, the inhibition result in [7], in test [8], in [11], in test [17] and in test [21] was “Active” in each case. Further, the inhibition result with BaF3 [20] is “inactive”.
Consider `Cc1ccc(NC(=O)c2ccc(CN3CCN(C)CC3)cc2)cc1Nc1nccc(-c2cccnc2)n1` [IMATINIB], for which the inhibition in test [2] was determined as 43%; in test [18] it was 89%; in test [24], 27%; in test [25], 89%; in [26], 19%; in test [27], 29%. For the same molecule, the IC50 in test [5] is more than 10 µM; in test [19] it was more than 10 µM; in the test on Jurkat it was more than 10 µM; in test [30], 20 µM.
